High-throughput results as filed in PubChem BioAssay.
Apaf-1 act = activators of human Apaf-1 apoptosome; hit rate 0.31% among 330,000; O14727; activity change, negative = activation, % at 20 µM; Apaf-1 apoptosome caspase-3 activation, DEVD-Rh110 fluorescence; hits give low values;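 active = activity change at or below -40% at 20 µM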
Target sequence (O14727 whole entry, looked up): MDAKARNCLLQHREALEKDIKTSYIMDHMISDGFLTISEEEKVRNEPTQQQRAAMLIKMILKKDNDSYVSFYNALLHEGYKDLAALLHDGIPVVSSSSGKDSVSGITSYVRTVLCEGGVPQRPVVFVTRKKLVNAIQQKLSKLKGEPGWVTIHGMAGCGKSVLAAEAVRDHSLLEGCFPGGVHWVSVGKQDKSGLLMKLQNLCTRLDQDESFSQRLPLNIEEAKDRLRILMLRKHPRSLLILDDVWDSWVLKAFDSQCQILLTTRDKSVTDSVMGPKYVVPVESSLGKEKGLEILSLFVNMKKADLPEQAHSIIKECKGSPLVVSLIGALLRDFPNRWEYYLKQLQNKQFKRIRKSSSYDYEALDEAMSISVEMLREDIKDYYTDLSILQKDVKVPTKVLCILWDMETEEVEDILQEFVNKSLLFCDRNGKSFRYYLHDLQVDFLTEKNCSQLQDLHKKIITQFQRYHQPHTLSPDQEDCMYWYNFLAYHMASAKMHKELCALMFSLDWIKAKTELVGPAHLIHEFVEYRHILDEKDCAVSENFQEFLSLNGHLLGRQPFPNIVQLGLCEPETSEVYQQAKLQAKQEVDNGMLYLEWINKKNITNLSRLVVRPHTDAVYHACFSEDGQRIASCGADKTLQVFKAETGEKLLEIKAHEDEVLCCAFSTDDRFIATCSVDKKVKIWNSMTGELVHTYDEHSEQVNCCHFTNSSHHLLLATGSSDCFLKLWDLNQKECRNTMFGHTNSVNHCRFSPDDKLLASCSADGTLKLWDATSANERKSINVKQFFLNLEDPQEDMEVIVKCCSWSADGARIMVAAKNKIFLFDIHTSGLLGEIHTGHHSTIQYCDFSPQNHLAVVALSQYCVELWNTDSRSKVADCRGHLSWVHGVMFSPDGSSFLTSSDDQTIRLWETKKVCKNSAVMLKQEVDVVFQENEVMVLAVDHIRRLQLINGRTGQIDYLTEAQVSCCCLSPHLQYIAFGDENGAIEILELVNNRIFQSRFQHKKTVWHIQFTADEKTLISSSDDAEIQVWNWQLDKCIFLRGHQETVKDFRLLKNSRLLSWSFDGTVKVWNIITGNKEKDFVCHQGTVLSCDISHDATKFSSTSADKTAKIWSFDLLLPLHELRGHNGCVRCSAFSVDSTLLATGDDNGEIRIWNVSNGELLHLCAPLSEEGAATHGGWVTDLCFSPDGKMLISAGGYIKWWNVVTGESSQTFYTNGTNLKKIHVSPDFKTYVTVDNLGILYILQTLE
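Material: reconstituted apoptosome of Apaf-1, cytochrome c, caspase-9, procaspase-3; times: 30 min preincubation, 50 min reaction, room temperature; measured by: fluorescence, 540 nm emission, 480 nm excitation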
Rh110 interf act = interferes with Rh110 fluorescence, flagging false Apaf-1 activators. shares compounds with Apaf-1 act. Rh110 fluorescence interference, quenched caspase reaction, Ex480/Em540. fluorescence interference (activity change), % at 20 µM, hits read low. 980 tested, under 10 active. AID 504616;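 active = mean activity change at or below -40% when tested at 20 µM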
Apaf-1 act conf = Apaf-1 (human) activation, single-dose confirmed; shares compounds with Apaf-1 act; reconstituted apoptosome caspase-3 activity, DEVD-Rh110 fluorescence; hits give low values; activity change, negative = activation, % at 20 µM; hit rate 5% among 980; AID 504617;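 active = mean activity change at or below -40%, meaning activation of 40% or more, at 20 µM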
Fluor interf act = Apaf-1 activator counter-screen fluorescence artifact; 55 tested, under 10 active; shares compounds with Apaf-1 act; EC50, µM; fluorescence interference counterscreen, Apaf-1 activator assay; call rule not given here
Hits are given with their value; i = inactive. Not all results are given here.

SMILES	Apaf-1 act	others
COc1cc(-c2c(C#N)c(=O)[nH]c3c2c(C)nn3-c2ccccc2)ccc1O	i
COc1cccc(-c2sc3ccccc3c2-c2ccc(OCCN(C)C)cc2)c1	i
O=C(N/N=C/c1cc(Cl)cc([N+](=O)[O-])c1O)NC12CC3CC(CC(C3)C1)C2	-56	Rh110 interf act=i;Apaf-1 act conf=-121;Fluor interf act=i
NNC(=O)c1ccc(Cn2cc(Br)c(N)n2)cc1	-40	Rh110 interf act=i;Apaf-1 act conf=i
C=CCNC(=O)c1c(N)n(-c2cccc(S(N)(=O)=O)c2)c2nc3ccccc3nc12	i
N#C/C(=C/c1ccc(N2CCOCC2)o1)c1ccc(Br)cc1	-109	Rh110 interf act=i;Apaf-1 act conf=i
CCOc1ccc(S(=O)(=O)N2CCCCC2)cc1NC(=O)C1=COCCO1	-131	Rh110 interf act=i;Apaf-1 act conf=i
COc1cc(NC(C)CCCN)c2ncccc2c1Oc1ccccc1 (stereo unspecified)	i
CCCCCCOc1ccc(/C(C)=N/NC2=NCCN2)cc1[N+](=O)[O-]	i
COc1ccc(-c2nc(-c3ccccc3)c(-c3cccs3)[nH]2)cc1OC	-373.1	Rh110 interf act=i;Apaf-1 act conf=i
O=C(Nc1ccc2ccccc2n1)Nc1cccs1	-58.3	Rh110 interf act=i;Apaf-1 act conf=i
COc1ccc(C2=C(CN(C)C)C(c3ccccc3)c3ccccc3O2)cc1 (stereo unspecified)	i
CC(C)C(NS(=O)(=O)c1ccc2c(c1)oc(=O)n2C)C(=O)N1CCN(C2CCCCC2)CC1 (stereo unspecified)	-54	Rh110 interf act=i;Apaf-1 act conf=i
CNC[C@H](Cc1ccccc1)NC[C@@H](Cc1cccc2ccccc12)NCCc1ccc(C)cc1	i
Cc1cc(NC(=O)CSCC(=O)Nc2ccc(C)c(C)c2)no1	i
CCOC(=O)c1c(C)n(-c2ccc(C)cc2)c2c(C(C(C)=O)C(=O)O)c(Br)c(O)c(O)c12 (stereo unspecified)	i
CCOC(=O)C1CCCN(C(=O)c2cc(S(=O)(=O)N3CCCCCC3)ccc2OC)C1 (stereo unspecified)	i
S=C(Nc1ccc2nsnc2c1)N1CCCC1	i
Cc1noc(C)c1COC(=O)C1COc2ccccc2O1 (stereo unspecified)	-73	Rh110 interf act=i;Apaf-1 act conf=i
Cc1[nH]n(-c2ccccc2)c(=O)c1/C=N/NC(=O)c1cccc(F)c1	i
CC(=O)c1cccc(NC(=S)Nc2cccc3ccccc23)c1	i
CCOC(=O)CCC(=O)NNC(=O)COc1ccc(C(C)C)cc1Br	-108	Rh110 interf act=i;Apaf-1 act conf=i
Cc1nn(-c2ccccc2)c(C)c1CN(C)C(=O)c1ccc(S(=O)(=O)NCc2ccco2)cc1	i
O=C1OC(Nc2ccc3ncccc3c2)c2ccccc21 (stereo unspecified)	i
COc1cc(O)c(NC(C)=O)c2nonc12	i
SMILES	Apaf-1 act	others
CN(C)C(=O)c1ccc(NC(=O)c2sccc2-c2ccccc2)cc1	i
CCSCCC(NC1=CC(=O)CC(C)(C)C1)C(=O)O (stereo unspecified)	i
CCN(c1ccccc1)S(=O)(=O)c1ccc(Cl)c(NC(=O)Nc2ccc(Cl)cc2C#N)c1	i
Cc1cccc(CC(=O)Nc2ccon2)c1	-278	Rh110 interf act=i;Apaf-1 act conf=i
CC(=O)NC1=C(NC2CCS(=O)(=O)C2)C(=O)c2ccccc2C1=O (stereo unspecified)	i
Cc1ccc(C(=O)N/C(=C\c2ccc(-c3ccccc3[N+](=O)[O-])o2)C(=O)NCCCN2CCOCC2)cc1	i
Nc1cc(S(=O)(=O)O)cc([N+](=O)[O-])c1O	-110	Rh110 interf act=i;Apaf-1 act conf=i
CC12CCC(=O)N1C(C(=O)Nc1ccccc1N1CCCCC1)CS2 (stereo unspecified)	i
COc1ccc(CNC(=O)c2c(N)n(CCCN3CCOCC3)c3nc4ccccc4nc23)cc1	i
C#CCOCCOCCOCCNc1nc(N2CCN(C(=O)CCCCCCCCCCNC(=O)[C@H](CCCCN)n3cc(C)nn3)CC2)nc(N2CCN(C(=O)CCCCCCCCCCNC(=O)[C@@H]([C@H](C)CC)n3cc(CCCCCN)nn3)CC2)n1	i
CCCCCCCCNC(C)C(O)c1ccc(SC(C)C)cc1 (stereo unspecified)	i
COc1cc(OC)c(NC2=CC(=O)C(=O)c3ccccc32)cc1Cl	i
COc1ccc(C(=O)CSc2nnc(-c3cccnc3)n2Cc2ccco2)cc1	-50	Rh110 interf act=i;Apaf-1 act conf=i
CC(C)c1ccc(S(=O)(=O)/N=C2/C=CC(=O)c3ccccc32)cc1	i
Nc1cccnc1Sc1cccc(Cl)c1	i
CC(C)CC(=O)N[C@H](C(=O)N[C@H](C(=O)N[C@@H](CC(C)C)[C@@H](O)CC(=O)N[C@@H](C)C(=O)N[C@@H](CC(C)C)[C@@H](O)CC(=O)O)C(C)C)C(C)C	-239.3	Rh110 interf act=-233.5;Apaf-1 act conf=i
O=c1cccccc1NCc1ccccc1	i
N#Cc1c(N)n(CCOC(=O)c2cccc(Br)c2)c2nc3ccccc3nc12	i
C#CCOCCOCCOCCNc1nc(N2CCN(C(=O)CCCCCCCCCCNC(=O)Cn3cc(CCCCCN)nn3)CC2)nc(N2CCN(C(=O)CCCCCCCCCCNC(=O)Cn3cc(CCCCCN)nn3)CC2)n1	i
Cn1c(=O)c2[nH]c(=O)cnc2n(C)c1=S	i
C/C(=N\NC(=O)c1ccccc1)c1ccc(NC(=O)c2cccs2)cc1	-143	Rh110 interf act=i;Apaf-1 act conf=i
Cc1[nH]n(-c2ccccc2)c(=O)c1C(C[N+](=O)[O-])c1ccc(F)cc1 (stereo unspecified)	i
CCCCN(C(=O)c1cccc(S(=O)(=O)N2CCOCC2)c1)c1c(N)n(CCC)c(=O)[nH]c1=O	-84	Rh110 interf act=i;Apaf-1 act conf=i
Cc1cc(C)c(S(=O)(=O)/N=C2\C=C(NS(=O)(=O)c3ccccc3)C(=O)c3ccccc32)c(C)c1	i
N#Cc1cc2ccc(N3CCOCC3)cc2cc1C#N	i
SMILES	Apaf-1 act	others
CC1OC(Nc2cccc3ccccc23)C(O)C(O)C1O (stereo unspecified)	i
C=C[C@H]1CN2CC[C@H]1C[C@@H]2[C@@H](O)c1ccnc2ccc(OC)cc12	i
CC(C)COC(=O)c1nnsc1NC(=O)Nc1ccccc1	-63	Rh110 interf act=i;Apaf-1 act conf=i
Cc1ccc(N=Nc2c(N)[nH]n3c(=O)cc(-c4ccccc4)nc23)cc1	i
O=C(c1ccc(S(=O)(=O)N2CCCC2)cc1)N(c1ccc(F)cc1)C1C=CS(=O)(=O)C1 (stereo unspecified)	-314	Rh110 interf act=i;Apaf-1 act conf=i
Cc1[nH]n(-c2ccccc2)c(=O)c1C(c1ccc(C(=O)O)cc1)c1c(C)[nH]n(-c2ccccc2)c1=O	i
CN(C)CCCN1c2ccccc2Sc2ccc(Cl)cc21	i
Cc1ccc(S(=O)(=O)CCC(=O)NCc2ccccc2)cc1	-64	Rh110 interf act=i;Apaf-1 act conf=i
COc1ccc(C[C@H]2CN3C(=NC[C@@H]3C(C)C)N2C[C@H](C)NC(=O)c2ccc(C)c(Br)c2)cc1	i
COc1ccc(/C=C2\SC(=S)N(CCC(=O)Nc3ccc(C(=O)O)cc3)C2=O)cc1OC	-363.6	Rh110 interf act=i;Apaf-1 act conf=-133.5;Fluor interf act=i
Cc1ccc(-c2csc3nc4c5ccccc5c(NCCCN(C)C)nn4c(=O)c23)cc1	i
O=C(NNc1ccccc1C(F)(F)F)c1cccs1	-107	Rh110 interf act=i;Apaf-1 act conf=i
C[C@@H]1CN([C@@H](C)CO)C(=O)c2cc(NC(=O)Nc3ccc(F)cc3)ccc2O[C@@H]1CN(C)Cc1ccc(Oc2ccccc2)cc1	i
CCOC(=O)c1ccc(N2CSC3=C(C#N)C(c4ccc(OC)cc4OC)CC(=O)N3C2)cc1 (stereo unspecified)	i
COC(=O)c1c(NC(=O)c2ccc(OC(C)C)cc2)sc2c1CC(C)(C)NC2(C)C	i
CCOC(=O)c1cnc(-n2nc(C)cc2C)nc1NC1CCCCC1	i
O=C1C2=C(c3ccccc31)[N+](=O)[C@@H]1CCCC[C@@H]1N2[O-]	i
O=C(Nc1ccc(N2CCN(C(=O)c3ccccc3F)CC2)cc1)c1cncc(Br)c1	-65	Rh110 interf act=i;Apaf-1 act conf=i
